# Hits are enriched below; roughly 1.6% of the tested compounds scored in any of these assays.
# ABHD5 PLIN5 PPI: inhibitors of human ABHD5-perilipin-5 interaction; Q00G26+Q8WTS1; Split G. princeps luciferase complementation, luminescence, 4 h; inhibition, % at 4 µM; 360,000 compounds, 0.78% hits; AID 602281;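 active = inhibition above the mean inhibition across every tested compound plus 3 SD, cut at about 22% in these data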;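 also: 0% = DMSO only wells and the 100% control is not disclosed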
# TLR9-MyD88 inh: blocks human TLR9 binding to MyD88. CHO BLA complementation TLR9-MyD88, CCF4 FRET ratio. Q9NR96+Q99836. 340,000 compounds, 0.21% hits. inhibition, % at 4.98 µM;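 active = inhibition above the mean over all tested compounds plus 3 SD, cut at about 21% in these data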;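 also: 0% = DMSO only wells and 100% = clavulanate BLA inhibitor control wells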
# B2AR ag: activates human beta-2 adrenergic receptor causing internalization. response, % (no concentration beside the values). P07550. Am2.2-beta2AR cells, FAP receptor internalization, flow cytometry. 340,000 compounds, 0.43% hits;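 active = response above a set limit, near 3 SD of response in nonfluorescent compounds, cut at about 42% in these data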
# TLR4-MyD88 BLA: TLR4-MyD88 interaction inhibition in cells; O00206+Q99836; HeLa CL3-4 TLR4/MyD88 BLA complementation, FRET ratio; inhibition, % at 8.4 µM; 200,000 compounds, 0.18% hits; AID 861; in the data active = inhibition above about 25%;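 also: 0% = vehicle and 100% = reference inhibitor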
# Target sequence (O00206 whole entry, looked up): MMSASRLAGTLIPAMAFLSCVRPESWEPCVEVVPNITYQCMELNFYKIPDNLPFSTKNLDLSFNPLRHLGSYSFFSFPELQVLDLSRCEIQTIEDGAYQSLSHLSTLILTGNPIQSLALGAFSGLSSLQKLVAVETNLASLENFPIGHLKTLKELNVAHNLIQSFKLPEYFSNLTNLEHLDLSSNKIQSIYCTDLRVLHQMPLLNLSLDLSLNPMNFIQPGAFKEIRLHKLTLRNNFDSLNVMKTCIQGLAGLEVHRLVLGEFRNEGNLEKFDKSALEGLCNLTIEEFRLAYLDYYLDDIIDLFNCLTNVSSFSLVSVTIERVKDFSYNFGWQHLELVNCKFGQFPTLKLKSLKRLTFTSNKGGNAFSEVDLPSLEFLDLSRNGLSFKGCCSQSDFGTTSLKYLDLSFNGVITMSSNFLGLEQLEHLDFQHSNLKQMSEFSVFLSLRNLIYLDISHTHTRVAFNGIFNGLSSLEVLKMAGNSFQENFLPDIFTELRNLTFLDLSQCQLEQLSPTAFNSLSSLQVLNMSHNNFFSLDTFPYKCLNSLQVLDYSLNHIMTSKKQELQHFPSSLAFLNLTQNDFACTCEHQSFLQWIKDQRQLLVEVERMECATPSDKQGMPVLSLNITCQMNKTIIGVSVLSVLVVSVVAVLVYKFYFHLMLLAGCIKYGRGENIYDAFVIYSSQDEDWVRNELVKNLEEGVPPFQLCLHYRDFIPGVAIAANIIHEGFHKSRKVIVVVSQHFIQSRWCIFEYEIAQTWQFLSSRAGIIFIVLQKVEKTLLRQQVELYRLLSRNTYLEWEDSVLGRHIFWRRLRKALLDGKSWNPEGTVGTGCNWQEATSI
# Target sequence (Q99836 whole entry, looked up): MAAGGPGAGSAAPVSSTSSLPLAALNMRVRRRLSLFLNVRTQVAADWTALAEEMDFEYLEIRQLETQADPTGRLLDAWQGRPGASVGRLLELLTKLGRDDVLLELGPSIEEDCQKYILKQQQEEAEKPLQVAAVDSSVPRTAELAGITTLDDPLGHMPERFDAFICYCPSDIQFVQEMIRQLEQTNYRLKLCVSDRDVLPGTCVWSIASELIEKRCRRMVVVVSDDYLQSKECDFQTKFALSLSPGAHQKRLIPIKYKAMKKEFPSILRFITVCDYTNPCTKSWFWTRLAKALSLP
# Dynein transport: dynein cargo transport inhibition; 3617.4 mouse cells, GR-EGFP nuclear translocation imaging; test concentration mostly 20 µM; stimulated with dexamethasone, 1 µM; hits give low values; z-score, hits read low; 220,000 compounds, 0.47% hits; AID 1381;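 active = plate z-score of nuclear minus cytoplasmic receptor signal below a set negative limit, without overly bright fluorescence or cell loss, cut at about -3.5 in these data, passing the limit was not always enough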;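 also: z-score of nuclear minus cytoplasmic ring GR-EGFP intensity difference per well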
#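 Buffer or medium: tet-free, stripped-serum medium; reagent: dexamethasone at 1.0 µM final, 30 min; incubation: 48 h induction, 1 h compound, 30 min dex at 37 °C; measured by: formaldehyde fixation, Hoechst nuclear stain, 10x automated fluorescence imaging; read-out: nuclear-to-cytoplasmic GR-EGFP distribution per well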
# NOD2-RIPK2 inh: NOD2-RIPK2 protein interaction inhibition. inhibition, % at 4.98 µM. O43353. 360,000 compounds, 0.38% hits. CHO BLA complementation NOD2-RIPK2, CCF4 ratio; in the data active = inhibition above about 21%;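 also: 0% = vehicle only and 100% = reference blocker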
# TLR9-MyD88 cf: TLR9-MyD88 interaction inhibition, confirmation | shares compounds with TLR9-MyD88 inh | CHO TLR9/MyD88 BLA complementation, CCF4 FRET ratio | inhibition, % at 4.98 µM | 680 compounds, 51% hits;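 active = mean inhibition across three repeats above about 21% taken from the earlier screen, limit read from the data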;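 also: blue over green emission ratio reports constitutive TLR9 MyD88 association via BLA complementation; 0% = DMSO vehicle wells and 100% = clavulanate BLA inhibitor wells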
# BLA nonselective: non-selective beta-lactamase inhibitors in TLR9-MyD88 counter-screen; shares compounds with TLR9-MyD88 inh; CHO-BLA cells, CCF4 FRET ratio, BLA reporter; inhibition, % at 4.98 µM; 680 compounds, 7% hits;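 active = mean inhibition above a 50% cutoff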;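 also: counterscreen of TLR9-MyD88 hits on CMV-driven BLA in CHO-K1 cells; 0% = DMSO alone and 100% = clavulanate blocking BLA; higher means less blue over green ratio so more BLA blockade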
# TLR9 CHO tox: CHO cell toxicity counter-screen for TLR9-MyD88 inhibitors; TLR9-MyD88 CHO cells cytotoxicity, luminescence; shares compounds with TLR9-MyD88 inh; AID 588336; 680 compounds, 39% hits; inhibition, % at 4.98 µM; in the data active = inhibition above about 11%
# Numbers without * were called inactive; nt = no result shown.
SMILES,ABHD5 PLIN5 PPI,TLR9-MyD88 inh,B2AR ag,TLR4-MyD88 BLA,Dynein transport,NOD2-RIPK2 inh,TLR9-MyD88 cf,BLA nonselective,TLR9 CHO tox
COC(=O)c1ccc(Cn2c(O)c(N=O)c3ccccc32)o1,2.1,25.6*,13.4,-3.0,-0.431,2.1,7.7,7.4,3.4
NC(=O)C1CCN(c2ccc3c(c2)S(=O)(=O)c2ccccc2C3=O)CC1,-5.2,22.9*,-1.5,nt,nt,1.3,6.1,5.1,0.0
CCOC(=O)CNc1c(-c2ccc(F)cc2)nc2cnccn12,2.1,24.4*,11.1,14.4,0.534,16.1,7.8,6.7,-1.9
CC(C)N=C(N)N=C(N)Nc1ccc(Cl)cc1,3.5,-12.4,15.8,nt,nt,1.8,nt,nt,nt
Cc1cccc(N2C(=O)/C(=C\c3ccc(OC(F)F)cc3)c3ccccc3C2=O)c1,8.6,50.1*,25.4,16.6,-1.04,-3.2,45.2*,47.2,0.3
COC(=O)c1cn[nH]c1NC(=S)Nc1ccc(Cl)c(Cl)c1,-6.8,21.9*,20.8,-0.6,-0.301,9.1,20.6,12.9,5.7
CCCCCC(=O)N1C[C@@H](n2cc(C3CC3)nn2)[C@H](O)C[C@@H]1c1ccc(OC)cc1,5.7,-1.5,nt,nt,nt,7.7,nt,nt,nt
CCOc1ccc(S(=O)(=O)Nc2cc(SCC(=O)O)c(O)c3ccccc23)cc1,-18.2,5.9,1.3,nt,nt,4.3,nt,nt,nt
CC(=O)c1ccc(OCCCC(=O)Nc2cccc(S(=O)(=O)N3CCCCC3)c2)cc1,-1.6,-11.7,-3.0,nt,nt,-8.8,nt,nt,nt
CCC(O)c1cnc(OCc2ccccc2)nc1OCc1ccccc1 (configuration not stated),-3.5,-3.0,nt,nt,nt,11.9,nt,nt,nt
CC(=N/O)/C(C)=N\NC(=O)c1ccccn1,-0.4,53.5*,-2.2,7.3,1.74,5.6,3.6,4.6,6.0
O=[N+]([O-])c1ccc(Sc2cc[n+]([O-])c3ccccc23)c([N+](=O)[O-])c1,-0.4,31.7*,5.3,nt,-2.71,-0.8,23.5*,7.2,30.3*
CCCCC1Cc2[nH][nH]c(=O)c2C(c2ccc(F)cc2)O1 (configuration not stated),2.9,nt,nt,nt,nt,0.1,nt,nt,nt
CC(C)N(CCC(=O)c1ccc2ccccc2c1)Cc1ccccc1,20.1,21.4*,-2.9,nt,nt,6.5,-2.6,-1.3,48.5*
COc1cc(C(=O)NC2CCN(Cc3ccccc3)CC2)cc(Cl)c1OC,-7.2,25.7*,-0.4,nt,nt,5.6,4.5,3.8,4.6
COC1C=CC=C(C)C(=O)NC2=CC(=O)C(N)=C(CC(C)CC(OC)C(O)C(C)C=C(C)C1OC(N)=O)C2=O (configuration not stated),-11.8,24.3*,-4.0,nt,nt,12.8,2.4,-3.6,85.3*
Cc1cc(C(=O)N2CCCC(C)(C(=O)NS(=O)(=O)C3CC3)C2)nn1C(C)(C)C (configuration not stated),0.6,nt,nt,nt,nt,-6.9,nt,nt,nt
Cc1ccc(C)c2nc3sc(C(=O)N4CCOCC4)c(N)c3cc12,1.4,21.6*,5.8,-1.4,-1.11,-1.2,4.7,-0.3,25.8*
CCCC1Cc2[nH]c(=O)c(C#N)cc2CO1 (configuration not stated),-5.3,-5.9,10.1,nt,0.292,-14.2,nt,nt,nt
CC1CCN(c2ccc3c(c2)S(=O)(=O)c2ccccc2C3=O)CC1,-13.6,32.0*,5.2,nt,nt,19.3,22.0*,23.6,4.8
O=C(c1cccc(Cl)c1)N1CCN(c2ccc3c(c2)C2CC3CCN2C(=O)OCc2ccccc2)CC1 (configuration not stated),6.4,nt,nt,nt,nt,-4.7,nt,nt,nt
COc1ccc(NC(=O)Cn2c(=O)oc3ccccc32)cc1,-5.5,-1.8,-5.3,nt,0.41,12.3,nt,nt,nt
O=CN1CCN(C(=O)c2ccccc2Cl)CC1,0.9,43.7*,-0.9,-2.2,-0.128,-5.4,-5.5,-5.4,-2.5
Cc1ccc(N2C(=O)NC(NS(=O)(=O)c3ccc(C)cc3)(C(F)(F)F)C2=O)cc1 (configuration not stated),1.3,20.9*,7.0,nt,nt,-5.4,-1.8,-3.7,1.6
CCCCN(CCCC)c1nc2ccccc2nc1C(C#N)C(=O)NCCCOC (configuration not stated),0.8,40.0*,8.4,19.4,0.52,-7.9,8.8,12.6,5.7
SMILES,ABHD5 PLIN5 PPI,TLR9-MyD88 inh,B2AR ag,TLR4-MyD88 BLA,Dynein transport,NOD2-RIPK2 inh,TLR9-MyD88 cf,BLA nonselective,TLR9 CHO tox
C/C(=N/NS(=O)(=O)c1ccc(C)cc1)c1ccc(NC(=O)C(F)(F)F)cc1,-11.7,21.5*,13.1,-6.0,-0.851,3.3,9.2,9.4,-0.9
COc1ccc(OC)c(NC(=O)C2(C)CCN2Cc2ccccc2Cl)c1 (configuration not stated),-2.0,nt,nt,nt,nt,-11.9,nt,nt,nt
Cc1c(Cl)c([N+](=O)[O-])nn1CCCC(=O)Nc1sc2c(c1C#N)CCC2,-0.3,23.3*,3.6,2.2,0.116,-9.8,-5.1,-1.2,-3.0
NC(=S)NN=CCn1cc([N+](=O)[O-])c(=O)[nH]c1=O,-2.9,2.4,3.1,nt,nt,-5.2,nt,nt,nt
COc1ccccc1C=NN=Cc1ccccc1O,-6.9,-11.0,-5.6,nt,nt,-0.3,nt,nt,nt
O=C(Nc1cccc(Cl)c1)c1csc(COCCO)n1,-3.4,nt,nt,nt,nt,4.0,nt,nt,nt
CC(=O)Oc1ccc(N2C(=O)c3cccc4c([N+](=O)[O-])ccc(c34)C2=O)cc1,-0.6,22.8*,7.2,nt,nt,10.0,32.4*,43.0,85.3*
COc1ccc2nc(N(Cc3ccccc3)C(=O)CCNC(C)=O)sc2c1,4.0,-12.6,-9.3,nt,nt,-10.5,nt,nt,nt
Cc1ccc(S(=O)(=O)N(C)c2cc(S(=O)(=O)Nc3ccncc3)c(C)cc2C)cc1,1.7,28.7*,2.7,0.5,-0.371,13.0,2.5,9.3,-0.1
O=[N+]([O-])c1cc2ncccc2c2ncccc12,-7.4,-8.2,nt,nt,nt,-2.7,nt,nt,nt
CC(C(=O)NCc1ccccc1)n1c(Cc2cc(F)cc(F)c2)nc2ccccc21 (configuration not stated),2.5,nt,nt,nt,nt,-3.0,nt,nt,nt
COc1ccc(-c2cc(C(=O)NCc3ccco3)c3ccccc3n2)c(OC)c1,2.8,32.7*,-7.2,nt,nt,-4.1,1.2,-0.6,-1.6
COc1ccccc1C1C=C(c2ccc(C)cc2)Nc2nnnn21 (configuration not stated),-1.1,22.4*,-2.0,-9.0,0.868,13.3,2.1,2.0,8.3
COc1ccc(N2C(=O)CC(Sc3nc(C)cc(C)c3C#N)C2=O)cc1 (configuration not stated),6.7,3.4,-12.6,-14.0,0.591,-3.4,nt,nt,nt
